Assay results reported in PMC3579501 (Transplantation, 2011).
Several values for one entry are separate records, joined by “and”; a condition that tells them apart may be missing. Identical values can stand only once. Like-named read-outs stand apart in the source and are kept apart here. Marks after values point to notes of the source that are not given here.

Tests used:
[1] = type: in vivo, human
Outline: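 Adult kidney or kidney-pancreas recipients on tacrolimus with mycophenolate and steroids, with or without induction. Whole-blood troughs were drawn before an oral dose: two per week in weeks 1–8 and two per month in months 3–6. Measurement was mostly by LC-MS. Doses were adjusted to center targets, generally 8–12 ng/mL (months 0–3) and 6–10 ng/mL (months 4–6). Dose-normalized trough = trough/daily dose (mg/kg). AA and non-AA were compared by Wilcoxon-Mann-Whitney.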

[2] = type: in vivo, human; remark: listed apart in the source
Outline: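 Log of trough (ng/mL) divided by total daily dose (mg/kg), from up to 24 troughs per patient over 6 months, fitted by general linear model. Time posttransplant (1–24) was categorical, with a covariance structure for repeated measures. Clinical factors were retained at backward-selection F-test p<0.15. Variants were tested one at a time (additive model, Toeplitz covariance), adjusted for center and retained factors. Significance was set at FDR 20%, effective m=2110.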

[3] = type: in vivo, human; remark: listed apart in the source
Outline: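 Uses the first log-transformed dose-normalized trough, taken within 4 days posttransplant. Variants and clinical factors were analysed by multiple linear regression with stepwise variable selection. Effect estimates and standard errors were taken from the final model. Age was mean-centered at 50.2 years. Center p-value is from the overall F-test.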

[4] = tested on: CYP3A5; details: cited from earlier work
[5] = cited from earlier work
[6] = CYP3A5*3/*3 compared to *1/*1 or *1/*3; cited from earlier work
[7] = African American (n=144), over the first 6 months
[8] = nonAfrican American (n=551), over the first 6 months

Question: For `C=CC[C@@H]1/C=C(\C)C[C@H](C)C[C@H](OC)[C@H]2O[C@@](O)(C(=O)C(=O)N3CCCC[C@H]3C(=O)O[C@H](/C(C)=C/[C@@H]3CC[C@@H](O)[C@H](OC)C3)[C@H](C)[C@@H](O)CC1=O)[C@H](C)C[C@@H]2OC` [tacrolimus, Tacrolimus], which Median trough ([1]; AAs, remained despite 60% higher doses (Figure 1)) is on record?
Answer: < 8 ng/mL

Question: What about the “Trough concentration, median (interquartile range)” value (from here on “Trough concentration, median”) [1, 7] of the same molecule?
Answer: 6.2 (4.4–8.4) ^d ng/mL

Question: And the “Trough dose-normalized, median (interquartile range)” value (shortened to “Trough dose-normalized, median”) [1, 7]?
Answer: 68.3 (46.1–103.6) ^d ng/ml per mg/kg/day

Question: And the “Subjects with first trough <8 ng/mL” value ([1]; African Americans)?
Answer: 96.6%

Question: What about the “First trough concentration (week one posttransplant), median (interquartile range)” value ([1]; African Americans, daily dose 4.0 (4.0–5.0) mg/day) of the same molecule?
Answer: 2.1 (1.2–3.5) ng/mL

Question: What about the “Dose-normalized trough, median (interquartile range)” value (“Dose-normalized trough, median” below) ([1]; CYP3A5*1/*1 genotype) of the same molecule?
Answer: 54.3(37.9–80.3) ng/mL per mg/kg

Question: And the “Trough concentration, median” value ([1]; CYP3A5 *1/*1 genotype (rs776746))?
Answer: 5.8(4.1–7.9) ng/mL

Question: What about the “Dose-normalized trough, median” value ([1]; CYP3A5 *1/*3 genotype) of the same molecule?
Answer: 77.8(53.1–114.6) ng/mL per mg/kg

Question: What about the “Trough concentration, median” value ([1]; CYP3A5 *1/*3 genotype (rs776746)) of the same molecule?
Answer: 7.1(5.1–9.3) ng/mL

Question: What about the “Dose-normalized trough, median” value ([1]; CYP3A5 *3/*3 genotype) of the same molecule?
Answer: 141.1(91.7–214.5) ng/mL per mg/kg

Question: What about the “Trough concentration, median” value ([1]; CYP3A5 *3/*3 genotype (rs776746)) of the same molecule?
Answer: 8.4(6.5–10.5) ng/mL

Question: And the “Trough dose-normalized, median” value ([1]; all subjects (n=695), over the first 6 months)?
Answer: 116.5 (70.7–186.3) ng/ml per mg/kg/day

Question: What about the “Trough concentration, median” value ([1]; all subjects (n=695), over the first 6 months, whole blood, oral dosing) of the same molecule?
Answer: 7.9 (5.9–10.1) ng/mL

Question: What about the “Trough concentration, median” value ([1]; center 1, 6 month study period) of the same molecule?
Answer: 9.5 (8.0–11.4) ng/mL

Question: What about the “Trough concentration, median” value ([1]; center 2, 6 month study period) of the same molecule?
Answer: 10.5 (7.4–13.0) ng/mL

Question: And the “Trough concentration, median” value ([1]; center 3, 6 month study period)?
Answer: 7.9 (6.1–10.1) ng/mL

Question: And the “Trough concentration, median” value ([1]; center 4, 6 month study period)?
Answer: 9.7 (7.5–12.2) ng/mL

Question: And the “Trough concentration, median” value ([1]; center 5, 6 month study period)?
Answer: 8.9 (7.1–10.6) ng/mL

Question: What about the “Trough concentration, median” value ([1]; center 6, 6 month study period) of the same molecule?
Answer: 9.1 (7.0–11.3) ng/mL

Question: What about the “Trough concentration, median” value ([1]; center 7, 6 month study period) of the same molecule?
Answer: 6.6 (4.7–8.7) ng/mL

Question: And the First trough concentration ([1]; measured within 4 days after transplantation, in most subjects)?
Answer: < 5 ng/mL

Question: What about the Troughs achieved ([1]; non-AA group, quickly achieved (Figure 1)) of the same molecule?
Answer: > 8 ng/mL

Question: What about the “Subjects with first trough <8 ng/mL” value ([1]; non-African Americans) of the same molecule?
Answer: 73.9%

Question: What about the “First trough concentration (week one posttransplant), median (interquartile range)” value ([1]; non-African Americans, daily dose 4.0 [4.0–6.0] mg/day) of the same molecule?
Answer: 5.0 [3.1–8.2] ng/mL and 5.0 (3.1–8.2) ng/mL

Question: What about the “Trough concentration, median” value [1, 8] of the same molecule?
Answer: 8.3 (6.4–10.4) ng/mL

Question: What about the “Trough dose-normalized, median” value [1, 8] of the same molecule?
Answer: 131.4 (83.0–201.8) ng/ml per mg/kg/day

Question: And the “Median trough lower in AA than in non-AA recipients” value ([1]; over the 6 month study period, AAs on 60% higher median daily dose)?
Answer: 2.1 ng/mL

Question: And the “Reduction in log transformed dose-normalized trough” value ([2]; AA race relative to non-AAs)?
Answer: 0.04

Question: And the “Increase in dose-normalized trough” value ([2]; CYP3A4 (rs7801671, rs12114000, rs2687117), CYP3A7 (rs2687080, rs776740), CYP3A5 (rs10264272) variants, adjusted for rs776746)?
Answer: 20–32%

Question: What about the “Increase in log transformed dose-normalized troughs” value ([2]; calcium channel blocker (CCB) use) of the same molecule?
Answer: 0.03

Question: And the “Increase in log transformed dose-normalized troughs” value ([2]; diabetes)?
Answer: 0.12

Question: And the “Increase in log transformed dose-normalized troughs” value ([2]; male gender)?
Answer: 0.17

Question: What about the “Reduction in log transformed dose-normalized troughs” value ([2]; one A allele (CYP3A5*1, rs776746)) of the same molecule?
Answer: 36%

Question: What about the “Effect on log transformed dose-normalized troughs (estimate ± SE)” value ([2]; one A allele (CYP3A5*1, rs776746), adjusted for clinical factors) of the same molecule?
Answer: −0.44±0.03

Question: And the “Increase in log transformed dose-normalized troughs” value ([2]; one allele of CYP3A4 (rs7801671, rs12114000, rs2687117), CYP3A7 (rs2687080, rs776740), CYP3A5 (rs10264272) variants, adjusted for rs776746)?
Answer: 0.18–0.28

Question: And the “Reduction in log transformed dose-normalized troughs” value ([2]; two A alleles (CYP3A5*1, rs776746))?
Answer: 59%

Question: What about the “Effect on log transformed dose-normalized first trough (Estimate ± SE)” value ([3]; African American subjects only, Diabetes) of the same molecule?
Answer: 0.45 ± 0.12

Question: And the “Effect on log transformed dose-normalized first trough (Estimate ± SE)” value ([3]; African American subjects only, rs776746 (CYP3A5))?
Answer: −0.25 ± 0.08

Question: And the “Effect on log transformed dose-normalized first trough (Estimate ± SE)” value ([3]; African American subjects only, rs2072374 (CNAP1))?
Answer: −0.45 ± 0.17

Question: And the “Effect on log transformed dose-normalized first trough (Estimate ± SE)” value ([3]; African American subjects only, rs2239393 (COMT))?
Answer: −0.19 ± 0.08

Question: And the “Effect on log transformed dose-normalized first trough (Estimate ± SE)” value ([3]; African American subjects only, rs2280789 (CCL5))?
Answer: 0.23 ± 0.10

Question: And the “Effect on log transformed dose-normalized first trough (Estimate ± SE)” value ([3]; African American subjects only, rs2288648 (FASTK))?
Answer: −0.41 ± 0.17

Question: What about the “Effect on log transformed dose-normalized first trough (Estimate ± SE)” value ([3]; African American subjects only, rs3136228 (MSH6)) of the same molecule?
Answer: −0.20 ± 0.08

Question: What about the “Effect on log transformed dose-normalized first trough (Estimate ± SE)” value ([3]; African American subjects only, rs12114000 (CYP3A4)) of the same molecule?
Answer: 0.38 ± 0.11

Question: What about the “Effect on log transformed dose-normalized first trough (Estimate ± SE)” value ([3]; Non-African American subjects only, Age in years, mean-centered at 50.2 years) of the same molecule?
Answer: 0.010 ± 0.002

Question: And the “Effect on log transformed dose-normalized first trough (Estimate ± SE)” value ([3]; Non-African American subjects only, Diabetes)?
Answer: 0.21 ± 0.06

Question: And the “Effect on log transformed dose-normalized first trough (Estimate ± SE)” value ([3]; Non-African American subjects only, rs4926 (SERPING1))?
Answer: −0.12 ± 0.04

Question: What about the “Effect on log transformed dose-normalized first trough (Estimate ± SE)” value ([3]; Non-African American subjects only, rs17567 (EPS15)) of the same molecule?
Answer: 0.12 ± 0.05

Question: What about the “Effect on log transformed dose-normalized first trough (Estimate ± SE)” value ([3]; Non-African American subjects only, rs776746 (CYP3A5)) of the same molecule?
Answer: −0.31 ± 0.07

Question: What about the “Effect on log transformed dose-normalized first trough (Estimate ± SE)” value ([3]; Non-African American subjects only, rs1800822 (FMO3)) of the same molecule?
Answer: 0.20 ± 0.09

Question: And the “Effect on log transformed dose-normalized first trough (Estimate ± SE)” value ([3]; Non-African American subjects only, rs2239393 (COMT))?
Answer: −0.07 ± 0.04

Question: What about the “Effect on log transformed dose-normalized first trough (Estimate ± SE)” value ([3]; Non-African American subjects only, rs2608555 (GAN)) of the same molecule?
Answer: 0.17 ± 0.04

Question: What about the “Effect on log transformed dose-normalized first trough (Estimate ± SE)” value ([3]; Non-African American subjects only, rs3135506 (APOA5)) of the same molecule?
Answer: −0.23 ± 0.08

Question: And the “Effect on log transformed dose-normalized first trough (Estimate ± SE)” value ([3]; Non-African American subjects only, rs3734354 (SIM1))?
Answer: 0.20 ± 0.06

Question: And the “Effect on log transformed dose-normalized first trough (Estimate ± SE)” value ([3]; all subjects model, Age in years, mean-centered at 50.2 years)?
Answer: 0.008 ± 0.002

Question: What about the “Effect on log transformed dose-normalized first trough (Estimate ± SE)” value ([3]; all subjects model, Diabetes) of the same molecule?
Answer: 0.23 ± 0.05

Question: And the “Effect on log transformed dose-normalized first trough (Estimate ± SE)” value ([3]; all subjects model, rs3448 (GPX1))?
Answer: 0.07 ± 0.04

Question: What about the “Effect on log transformed dose-normalized first trough (Estimate ± SE)” value ([3]; all subjects model, rs4926 (SERPING1)) of the same molecule?
Answer: −0.09 ± 0.04

Question: What about the “Effect on log transformed dose-normalized first trough (Estimate ± SE)” value ([3]; all subjects model, rs13321 (TNC)) of the same molecule?
Answer: 0.06 ± 0.04

Question: And the “Effect on log transformed dose-normalized first trough (Estimate ± SE)” value ([3]; all subjects model, rs17567 (EPS15))?
Answer: 0.10 ± 0.04

Question: What about the “Effect on log transformed dose-normalized first trough (Estimate ± SE)” value ([3]; all subjects model, rs776746 (CYP3A5)) of the same molecule?
Answer: −0.33 ± 0.05

Question: And the “Effect on log transformed dose-normalized first trough (Estimate ± SE)” value ([3]; all subjects model, rs2072374 (CNAP1))?
Answer: −0.08 ± 0.04

Question: And the “Effect on log transformed dose-normalized first trough (Estimate ± SE)” value ([3]; all subjects model, rs2239393 (COMT))?
Answer: −0.28 ± 0.08

Question: What about the “Effect on log transformed dose-normalized first trough (Estimate ± SE)” value ([3]; all subjects model, rs2608555 (GAN)) of the same molecule?
Answer: 0.15 ± 0.04

Question: And the “Effect on log transformed dose-normalized first trough (Estimate ± SE)” value ([3]; all subjects model, rs2687117 (CYP3A4))?
Answer: 0.26 ± 0.08

Question: What about the “Effect on log transformed dose-normalized first trough (Estimate ± SE)” value ([3]; all subjects model, rs3135506 (APOA5)) of the same molecule?
Answer: −0.23 ± 0.07

Question: What about the “Effect on log transformed dose-normalized first trough (Estimate ± SE)” value ([3]; all subjects model, rs3734354 (SIM1)) of the same molecule?
Answer: 0.19 ± 0.06

Question: And the “Effect on log transformed dose-normalized first trough (Estimate ± SE)” value ([3]; all subjects model, rs4646312 (COMT))?
Answer: 0.22 ± 0.08

Question: And the “Fraction metabolized through CYP3A5” value ([4]; hepatic enzymes from CYP3A5*1 allele carriers)?
Answer: 60%

Question: And the “Intrinsic tacrolimus clearance of CYP3A5 enzyme relative to CYP3A4” value ([4]; in vitro)?
Answer: twice

Question: And the “Subjects achieving the trough target” value ([5]; control group)?
Answer: 29.1%

Question: And the “Subjects achieving the trough target” value ([5]; genotype adapted dosing)?
Answer: 43.2%

Question: And the “Intersubject pharmacokinetic variability in area under the curve, higher” value [6]?
Answer: 41.1%
